We go through ten compounds from ChEMBL document CHEMBL3351243, “Novel inhibitors of human histone deacetylases: design, synthesis and bioactivity of 3-alkenoylcoumarines” (Bioorg Med Chem Lett, 2014).

Calls of active or inactive are those of the source. No cut-off for these calls is given here.

Data set [1] deals with T1, Histone deacetylase (Homo sapiens) (UniProt Q13547+O15379+Q9UBN7+Q92769+Q9UQL6+Q8WUI4+Q9BY41+Q96DB2+P56524+Q9UKV0+Q969S8). The data set can be described thus: Inhibition of HDAC in human K562 cells nuclear extracts at 100 uM. In kind it is cell-free. In a few lines:
(§1)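 Total HDAC activity was measured in vitro on K-562 nuclear extracts with compound at 100 µM. Values are the mean percent change from two independent experiments.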

The test system of data set [2] is U-937. In words: Antiproliferative activity against human U937 cells at 10 to 100 uM after 24 to 72 hrs. In kind it is functional, cell-based. The procedure, abridged: (§2)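 K-562 (chronic myeloid leukemia) and U-937 (histiocytic lymphoma) cells were exposed to the indicated compound concentrations. Proliferation and viability were scored separately at 24, 48 and 72 h. Data are mean ± SD of three independent cultures.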

A further data set has as its system PBMC. The data set can be described thus: Cytotoxicity against human PBMC assessed as reduction in cell viability at 10 to 100 uM after 24 to 48 hrs.
The subject of data set [3] is U-937. The data set can be described thus: Cytotoxicity against human U937 cells assessed as reduction in cell viability at 10 to 100 uM after 24 to 72 hrs. It is filed as functional, cell-based. The procedure, abridged:
as §2

For data set [4], the system named is K562. In words: Antiproliferative activity against human K562 cells at 10 to 100 uM after 24 to 72 hrs. It is filed as functional, cell-based. The procedure, abridged:
as §2

In data set [5] the test system is U-937. In words: Antiproliferative activity against human U937 cells at 10 to 100 uM after 24 to 48 hrs. In kind it is functional, cell-based. The procedure, abridged:
as §2

Data set [6] deals with U-937. In words: Antiproliferative activity against human U937 cells at 10 to 100 uM after 72 hrs. In kind it is functional, cell-based. The procedure, abridged:
as §2

The subject of data set [7] is K562. The data set can be described thus: Cytotoxicity against human K562 cells assessed as reduction in cell viability at 10 to 100 uM after 24 to 72 hrs. It is filed as functional, cell-based. The procedure, abridged:
as §2

The target of the next data set is Histone deacetylase 1 (Homo sapiens, UniProt Q13547). The data set can be described thus: Inhibition of HDAC1 (unknown origin). The procedure, abridged: (§3)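 Activity of individual HDAC isoenzymes (classes I, IIb and IV) was measured in vitro with compound. IC50 values come from two independent experiments.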
The target of data set [8] is T2, Protein deacetylase HDAC6 (Homo sapiens, UniProt Q9UBN7).
T2 sequence (Q9UBN7 whole entry): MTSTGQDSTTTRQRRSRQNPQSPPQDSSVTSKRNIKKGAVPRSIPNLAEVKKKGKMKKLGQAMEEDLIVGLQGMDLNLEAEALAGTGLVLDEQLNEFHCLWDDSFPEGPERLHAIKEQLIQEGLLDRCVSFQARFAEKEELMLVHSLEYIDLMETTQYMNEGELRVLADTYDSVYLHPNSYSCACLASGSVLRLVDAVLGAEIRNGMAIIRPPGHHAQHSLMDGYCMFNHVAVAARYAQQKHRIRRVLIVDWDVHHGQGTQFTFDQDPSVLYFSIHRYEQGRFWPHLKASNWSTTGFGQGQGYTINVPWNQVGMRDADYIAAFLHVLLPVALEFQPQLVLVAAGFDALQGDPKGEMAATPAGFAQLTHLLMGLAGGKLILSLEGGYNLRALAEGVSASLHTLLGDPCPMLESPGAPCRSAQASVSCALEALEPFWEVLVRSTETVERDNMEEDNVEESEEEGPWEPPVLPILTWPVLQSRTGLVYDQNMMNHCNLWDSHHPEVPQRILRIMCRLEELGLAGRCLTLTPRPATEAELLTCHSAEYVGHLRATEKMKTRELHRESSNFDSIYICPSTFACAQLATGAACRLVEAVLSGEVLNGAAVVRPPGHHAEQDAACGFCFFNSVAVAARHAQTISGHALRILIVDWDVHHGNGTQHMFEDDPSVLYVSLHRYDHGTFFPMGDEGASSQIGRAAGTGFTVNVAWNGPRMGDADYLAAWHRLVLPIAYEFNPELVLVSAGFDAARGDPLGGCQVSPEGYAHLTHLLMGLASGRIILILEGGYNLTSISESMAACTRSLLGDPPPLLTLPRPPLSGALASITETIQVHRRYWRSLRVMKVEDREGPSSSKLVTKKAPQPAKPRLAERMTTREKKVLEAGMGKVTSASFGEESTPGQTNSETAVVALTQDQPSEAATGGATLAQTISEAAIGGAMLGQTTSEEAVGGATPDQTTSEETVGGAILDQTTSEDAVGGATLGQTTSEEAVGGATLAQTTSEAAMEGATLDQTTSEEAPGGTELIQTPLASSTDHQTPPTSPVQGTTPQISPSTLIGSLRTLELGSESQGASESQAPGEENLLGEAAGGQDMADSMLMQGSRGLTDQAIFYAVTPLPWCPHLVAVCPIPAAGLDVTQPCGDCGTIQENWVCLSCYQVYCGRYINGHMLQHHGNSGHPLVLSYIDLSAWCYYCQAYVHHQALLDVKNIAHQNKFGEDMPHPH
In words: Inhibition of HDAC6 (unknown origin). The procedure, abridged: as §3

For a further data set, the target named is Histone deacetylase 2 (Homo sapiens, UniProt Q92769). In words: Inhibition of HDAC2 (unknown origin). In a few lines: as §3
For a further data set, the target named is Histone deacetylase 3 (Homo sapiens, UniProt O15379). In words: Inhibition of HDAC3 (unknown origin). In a few lines:
as §3

For the next data set, the target named is T3, Histone deacetylase 8 (Homo sapiens, UniProt Q9BY41).
T3 sequence (Q9BY41 whole entry): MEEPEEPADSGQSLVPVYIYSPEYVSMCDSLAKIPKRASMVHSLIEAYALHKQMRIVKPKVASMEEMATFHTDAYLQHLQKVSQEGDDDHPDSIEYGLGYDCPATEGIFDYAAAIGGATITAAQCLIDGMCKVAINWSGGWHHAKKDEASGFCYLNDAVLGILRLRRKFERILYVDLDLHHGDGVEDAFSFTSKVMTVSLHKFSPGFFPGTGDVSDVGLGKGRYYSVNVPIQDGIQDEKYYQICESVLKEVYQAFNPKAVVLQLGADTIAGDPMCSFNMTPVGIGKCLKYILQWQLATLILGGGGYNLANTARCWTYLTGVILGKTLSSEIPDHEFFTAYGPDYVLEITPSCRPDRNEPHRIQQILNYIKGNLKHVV
The data set can be described thus: Inhibition of HDAC8 (unknown origin). The procedure, abridged:
as §3

For data set [9], the target named is T4, Polyamine deacetylase HDAC10 (Homo sapiens, UniProt Q969S8).
T4 sequence (Q969S8 whole entry): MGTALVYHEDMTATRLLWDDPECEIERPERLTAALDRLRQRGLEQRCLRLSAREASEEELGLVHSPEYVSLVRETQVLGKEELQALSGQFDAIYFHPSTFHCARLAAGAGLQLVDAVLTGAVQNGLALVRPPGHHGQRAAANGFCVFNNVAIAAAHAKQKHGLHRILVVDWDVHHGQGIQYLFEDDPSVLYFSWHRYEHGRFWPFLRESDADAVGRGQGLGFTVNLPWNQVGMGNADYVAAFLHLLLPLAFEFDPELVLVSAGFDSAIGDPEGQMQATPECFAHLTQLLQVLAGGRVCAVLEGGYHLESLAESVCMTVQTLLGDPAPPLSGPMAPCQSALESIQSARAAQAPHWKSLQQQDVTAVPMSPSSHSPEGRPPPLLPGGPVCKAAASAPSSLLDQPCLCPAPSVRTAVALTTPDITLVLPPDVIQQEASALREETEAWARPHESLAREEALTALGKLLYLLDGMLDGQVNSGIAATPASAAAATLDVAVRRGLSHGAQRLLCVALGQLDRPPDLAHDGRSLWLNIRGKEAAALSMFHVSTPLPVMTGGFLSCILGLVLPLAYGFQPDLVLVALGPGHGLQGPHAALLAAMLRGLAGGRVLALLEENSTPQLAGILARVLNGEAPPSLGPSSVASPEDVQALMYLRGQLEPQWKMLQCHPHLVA
In words: Inhibition of HDAC10 (unknown origin). In a few lines: as §3

The next data set addresses T5, Histone deacetylase 11 (Homo sapiens, UniProt Q96DB2).
T5 sequence (Q96DB2 whole entry): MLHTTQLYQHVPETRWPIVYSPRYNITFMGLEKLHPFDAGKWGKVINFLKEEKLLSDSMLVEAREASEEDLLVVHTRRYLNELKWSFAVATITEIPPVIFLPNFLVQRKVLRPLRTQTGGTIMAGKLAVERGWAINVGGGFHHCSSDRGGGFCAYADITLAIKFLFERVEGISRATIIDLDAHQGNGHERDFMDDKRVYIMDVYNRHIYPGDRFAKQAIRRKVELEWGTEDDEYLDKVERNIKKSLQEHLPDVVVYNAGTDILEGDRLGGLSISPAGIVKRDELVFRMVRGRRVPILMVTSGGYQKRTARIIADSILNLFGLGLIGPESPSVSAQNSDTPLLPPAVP
The data set can be described thus: Inhibition of HDAC11 (unknown origin). In a few lines:
as §3

In data set [10] the target is T1, Histone deacetylase (Homo sapiens). The data set can be described thus: Increase in HDAC activity in human K562 cells nuclear extracts at 100 uM. It is filed as cell-based. In a few lines: as §1

Sequence of Histone deacetylase 2 (Q92769 whole entry): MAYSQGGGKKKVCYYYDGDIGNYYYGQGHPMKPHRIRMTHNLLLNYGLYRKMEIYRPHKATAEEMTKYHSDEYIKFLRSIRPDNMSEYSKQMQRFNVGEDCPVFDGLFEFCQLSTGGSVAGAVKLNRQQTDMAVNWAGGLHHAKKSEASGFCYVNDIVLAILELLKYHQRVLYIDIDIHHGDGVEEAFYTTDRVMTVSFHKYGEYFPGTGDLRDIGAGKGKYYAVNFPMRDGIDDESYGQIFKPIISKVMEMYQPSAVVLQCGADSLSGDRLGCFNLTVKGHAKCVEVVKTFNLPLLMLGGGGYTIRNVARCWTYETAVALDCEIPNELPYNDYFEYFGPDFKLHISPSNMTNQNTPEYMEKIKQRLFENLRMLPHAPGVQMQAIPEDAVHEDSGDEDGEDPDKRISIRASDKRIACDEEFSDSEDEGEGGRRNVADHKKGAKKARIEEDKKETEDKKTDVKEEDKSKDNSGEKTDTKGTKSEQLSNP
Sequence of Histone deacetylase 1 (Q13547 whole entry): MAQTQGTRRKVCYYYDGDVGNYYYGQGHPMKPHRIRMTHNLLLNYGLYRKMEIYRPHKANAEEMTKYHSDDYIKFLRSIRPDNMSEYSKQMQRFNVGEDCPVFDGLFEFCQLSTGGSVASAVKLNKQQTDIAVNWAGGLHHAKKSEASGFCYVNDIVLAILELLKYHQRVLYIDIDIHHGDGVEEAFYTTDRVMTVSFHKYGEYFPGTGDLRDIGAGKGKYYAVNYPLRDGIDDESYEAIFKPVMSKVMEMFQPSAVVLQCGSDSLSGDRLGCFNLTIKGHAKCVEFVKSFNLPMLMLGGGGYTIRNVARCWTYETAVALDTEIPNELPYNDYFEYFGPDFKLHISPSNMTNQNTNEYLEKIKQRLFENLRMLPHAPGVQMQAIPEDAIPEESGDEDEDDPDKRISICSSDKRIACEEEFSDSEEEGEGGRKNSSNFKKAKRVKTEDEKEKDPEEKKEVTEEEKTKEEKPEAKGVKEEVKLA
Sequence of Histone deacetylase 3 (O15379 whole entry): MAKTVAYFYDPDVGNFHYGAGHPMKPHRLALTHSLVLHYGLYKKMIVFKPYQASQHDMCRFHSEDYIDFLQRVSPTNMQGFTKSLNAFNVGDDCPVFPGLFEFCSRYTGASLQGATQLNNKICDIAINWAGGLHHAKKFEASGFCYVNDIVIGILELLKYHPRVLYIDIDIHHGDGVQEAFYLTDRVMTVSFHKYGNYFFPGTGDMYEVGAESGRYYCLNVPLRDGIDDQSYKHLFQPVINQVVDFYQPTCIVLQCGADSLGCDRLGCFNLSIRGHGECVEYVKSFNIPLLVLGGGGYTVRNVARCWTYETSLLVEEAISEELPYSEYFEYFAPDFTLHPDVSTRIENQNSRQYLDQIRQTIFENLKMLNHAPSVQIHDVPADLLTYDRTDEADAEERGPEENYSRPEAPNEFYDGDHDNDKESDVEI

Take `COc1ccc2cc(C(=O)/C=C/c3ccc(OC)c(OC)c3)c(=O)oc2c1`: the inhibition – broadly, the share of the control response that was lost under treatment – in data set [1] was less than 10%.

As to `O=C(/C=C/C=C/c1ccccc1)c1cc2ccccc2oc1=O`, the inhibition in data set [1] was less than 10%.

As for `COc1ccc(/C=C/C(=O)c2cc(=O)oc3cc(OC)ccc23)cc1`, the inhibition entry in the data set with U-937 [2], with U-937 [3] and with K562 [4] was “Active” throughout. Moreover, the Activity result with PBMC is recorded as “Non-toxic”. In addition, the inhibition in [1] was found to be 20%.

Regarding `COc1ccc2cc(C(=O)/C=C/C=C/c3ccc(O)c(OC)c3)c(=O)oc2c1`, the inhibition in data set [1] is less than 10%.

`COc1ccc2cc(C(C)=O)c(=O)oc2c1`: the inhibition result in the data set with U-937 [5] and with K562 [4] was “inactive” each time. In the data set with PBMC, the Activity entry is listed as “Non-toxic”. Further, the inhibition result in the data set on U-937 [6] was “Active”. In addition, the outcome in the data set with K562 [7] was inactive. The compound also gave an inhibition in data set [1] of 20%.

For `COc1ccc(/C=C/C=C/C(=O)c2cc3ccc(OC)cc3oc2=O)cc1`, the inhibition result with U-937 [2] and in the data set with K562 [4] was “Active” each time. In the data set with PBMC, the Activity result is “Non-toxic”. This compound also came in with an inhibition in [1] of 30%.

As for `O=C(/C=C/c1ccccc1)c1cc2ccccc2oc1=O`, in [1], the inhibition was less than 10%.

Regarding `COc1ccc2cc(C(=O)/C=C/C=C/c3ccc(OC)c(OC)c3)c(=O)oc2c1`, the inhibition entry with U-937 [2] and in the data set on K562 [4] was “Active” throughout. In addition, the half-maximal inhibitory concentration (IC50) (in general, the concentration needed to halve the response being measured) turned out to be 59 µM at Histone deacetylase 1; 32 µM in data set [8]; 33 µM against Histone deacetylase 2; 12 µM on Histone deacetylase 3; 28 µM on Histone deacetylase 8; 85 µM in [9]. The compound further had an IC50 at Histone deacetylase 11 of 74 µM. Besides, in the data set with PBMC, the Activity result was “Non-toxic”. Further, in data set [1], the inhibition worked out at 50%.

As for `COc1ccc(/C=C/C=O)cc1OC` [3,4-DIMETHOXY CINNAMALDEHYDE], the inhibition result in the data set on U-937 [5] and in the data set on K562 [4] was “inactive” in each case. Also, the Activity result with PBMC is “Non-toxic”; in data set [10], 80%. The inhibition entry in the data set on U-937 [6] is “Active”. The outcome with K562 [7] was inactive.

As to `COc1ccc(/C=C/C(=O)c2cc3ccc(OC)cc3oc2=O)cc1`, the inhibition in [1] was less than 10%.
